# Activity calls are given as the source filed them. The calls are words filed in the database; no cut-off is given here.
# Assays:
# [1] = molecular target: T1, Protein deacetylase HDAC6 (Homo sapiens) (UniProt Q9UBN7); assay: Inhibition of HDAC6 in human WM795 cells assessed as increase in acetylated alpha-tubulin levels at 0.5 to 8 uM after 24 hrs by Western blot method; type: cell-based
# T1 sequence (whole entry): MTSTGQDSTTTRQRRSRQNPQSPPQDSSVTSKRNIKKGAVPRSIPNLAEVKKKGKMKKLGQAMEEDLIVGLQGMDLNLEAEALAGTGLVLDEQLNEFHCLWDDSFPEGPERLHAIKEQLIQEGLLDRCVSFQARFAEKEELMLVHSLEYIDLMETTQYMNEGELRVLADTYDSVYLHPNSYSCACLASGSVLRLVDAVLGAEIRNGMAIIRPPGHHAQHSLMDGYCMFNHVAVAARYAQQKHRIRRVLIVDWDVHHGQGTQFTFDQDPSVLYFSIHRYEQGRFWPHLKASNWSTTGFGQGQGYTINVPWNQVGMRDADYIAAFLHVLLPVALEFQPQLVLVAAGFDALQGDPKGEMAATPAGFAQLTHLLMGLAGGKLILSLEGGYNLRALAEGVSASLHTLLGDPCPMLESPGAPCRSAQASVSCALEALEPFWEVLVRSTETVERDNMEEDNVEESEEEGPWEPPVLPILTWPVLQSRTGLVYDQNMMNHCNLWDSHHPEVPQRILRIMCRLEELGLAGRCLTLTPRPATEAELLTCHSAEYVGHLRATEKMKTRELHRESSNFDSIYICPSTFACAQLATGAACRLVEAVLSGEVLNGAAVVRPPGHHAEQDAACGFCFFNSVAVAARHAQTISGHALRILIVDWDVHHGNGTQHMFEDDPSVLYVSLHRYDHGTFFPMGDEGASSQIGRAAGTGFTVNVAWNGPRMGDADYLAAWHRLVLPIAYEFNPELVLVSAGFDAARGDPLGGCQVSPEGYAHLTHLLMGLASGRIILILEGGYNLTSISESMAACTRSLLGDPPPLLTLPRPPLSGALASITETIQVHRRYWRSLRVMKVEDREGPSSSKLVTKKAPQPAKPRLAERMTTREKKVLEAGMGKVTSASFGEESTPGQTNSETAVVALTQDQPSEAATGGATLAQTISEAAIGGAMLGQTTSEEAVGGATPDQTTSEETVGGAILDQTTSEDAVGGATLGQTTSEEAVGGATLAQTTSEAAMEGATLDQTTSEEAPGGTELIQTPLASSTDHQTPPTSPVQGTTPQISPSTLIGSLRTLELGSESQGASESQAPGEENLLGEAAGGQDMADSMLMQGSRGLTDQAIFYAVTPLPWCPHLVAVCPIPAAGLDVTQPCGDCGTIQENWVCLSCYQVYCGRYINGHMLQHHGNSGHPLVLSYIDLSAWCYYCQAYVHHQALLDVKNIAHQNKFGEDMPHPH
# Method in brief: (§1)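 WM795 human melanoma cells were treated for 24 h across a range of concentrations. Protein extracts were run on SDS-PAGE and immunoblotted with antibodies to HDAC6, α-tubulin, acetylated α-tubulin, histone H3 and acetylated H3. A selective HDAC6 inhibitor and a pan-HDAC inhibitor were included on each blot as positive controls. Blots are representative of three independent experiments.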
# [2] = molecular target: T1, Protein deacetylase HDAC6 (Homo sapiens); assay: Inhibition of HDAC6 in human WM795 cells assessed as increase in acetylated histone H3 levels at 0.5 to 8 uM after 24 hrs by Western blot method; type: cell-based; method in brief: as §1
# [3] = molecular target: T2, Protein deacetylase HDAC6 (Homo sapiens, UniProt Q9UBN7); assay: Inhibition of recombinant human full length HDAC6 expressed in baculovirus infected Sf9 insect cells using p53 (379 to 382 residues) derived RHKKAc as substrate preincubated for 5 to 10 mins followed by substrate addition measured after 2 hrs by fluorescence assay
# T2 sequence (Q9UBN7 whole entry): T1 sequence (whole entry)
# Histone deacetylase 1 = Histone deacetylase 1 (Homo sapiens, UniProt Q13547); assay: Inhibition of recombinant human full length HDAC1 expressed in baculovirus infected Sf9 insect cells using p53 (379 to 382 residues) derived RHKKAc as substrate preincubated for 5 to 10 mins followed by substrate addition measured after 2 hrs by fluorescence assay
# Mus musculus [4] = assay: Antitumor activity against mouse B16-F10-luc cells xenografted in C57BL/6 mouse assessed as reduction in tumor volume at 20 mg/kg, ip administered daily for 22 days; type: functional, organism-based
# Method in brief: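 C57BL/6 mice implanted subcutaneously with B16-F10-luc WT cells; daily intraperitoneal dosing at 20 mg/kg for 22 days versus vehicle group; tumor volume and survival monitored throughout.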
# Mus musculus [5] = species on record: Mus musculus; assay: Antiproliferative activity against mouse SM1 cells at 1 to 15 uM after 48 hrs by MTS assay; type: functional, cell-based
# B16 [6] = assay: Antiproliferative activity against mouse B16 cells at 1 to 15 uM after 48 hrs by MTS assay; type: functional, cell-based
# Mus musculus [7] = species on record: Mus musculus; assay: Antiproliferative activity against mouse FcMCL cells at 1 to 15 uM after 48 hrs by MTS assay; type: functional, cell-based
# [8] = molecular target: T1, Protein deacetylase HDAC6 (Homo sapiens); assay: Inhibition of recombinant human full length HDAC6 expressed in baculovirus infected Sf9 insect cells up to 30 uM using p53 (379 to 382 residues) derived RHKKAc as substrate preincubated for 5 to 10 mins followed by substrate addition measured after 2 hrs by fluorescence assay
# Homo sapiens = species on record: Homo sapiens; assay: Selectivity ratio of IC50 for recombinant human full length HDAC8 expressed in baculovirus infected Sf9 insect cells to IC50 for recombinant human full length HDAC6 expressed in baculovirus infected Sf9 insect cells
# B16 [9] = assay: Antiproliferative activity against mouse B16 cells at lower concentration after 48 hrs by MTS assay; type: functional, cell-based
# Mus musculus [10] = species on record: Mus musculus; assay: Antiproliferative activity against mouse FcMCL cells at lower concentration after 48 hrs by MTS assay; type: functional, cell-based
# [11] = molecular target: T3, Protein deacetylase HDAC6 (Mus musculus) (UniProt Q9Z2V5); assay: Inhibition of HDAC6 in C57BL/6 mouse primary peritoneal macrophages assessed as decrease in IL-10 production at 3 uM after 24 hrs by ELISA
# T3 sequence (whole entry): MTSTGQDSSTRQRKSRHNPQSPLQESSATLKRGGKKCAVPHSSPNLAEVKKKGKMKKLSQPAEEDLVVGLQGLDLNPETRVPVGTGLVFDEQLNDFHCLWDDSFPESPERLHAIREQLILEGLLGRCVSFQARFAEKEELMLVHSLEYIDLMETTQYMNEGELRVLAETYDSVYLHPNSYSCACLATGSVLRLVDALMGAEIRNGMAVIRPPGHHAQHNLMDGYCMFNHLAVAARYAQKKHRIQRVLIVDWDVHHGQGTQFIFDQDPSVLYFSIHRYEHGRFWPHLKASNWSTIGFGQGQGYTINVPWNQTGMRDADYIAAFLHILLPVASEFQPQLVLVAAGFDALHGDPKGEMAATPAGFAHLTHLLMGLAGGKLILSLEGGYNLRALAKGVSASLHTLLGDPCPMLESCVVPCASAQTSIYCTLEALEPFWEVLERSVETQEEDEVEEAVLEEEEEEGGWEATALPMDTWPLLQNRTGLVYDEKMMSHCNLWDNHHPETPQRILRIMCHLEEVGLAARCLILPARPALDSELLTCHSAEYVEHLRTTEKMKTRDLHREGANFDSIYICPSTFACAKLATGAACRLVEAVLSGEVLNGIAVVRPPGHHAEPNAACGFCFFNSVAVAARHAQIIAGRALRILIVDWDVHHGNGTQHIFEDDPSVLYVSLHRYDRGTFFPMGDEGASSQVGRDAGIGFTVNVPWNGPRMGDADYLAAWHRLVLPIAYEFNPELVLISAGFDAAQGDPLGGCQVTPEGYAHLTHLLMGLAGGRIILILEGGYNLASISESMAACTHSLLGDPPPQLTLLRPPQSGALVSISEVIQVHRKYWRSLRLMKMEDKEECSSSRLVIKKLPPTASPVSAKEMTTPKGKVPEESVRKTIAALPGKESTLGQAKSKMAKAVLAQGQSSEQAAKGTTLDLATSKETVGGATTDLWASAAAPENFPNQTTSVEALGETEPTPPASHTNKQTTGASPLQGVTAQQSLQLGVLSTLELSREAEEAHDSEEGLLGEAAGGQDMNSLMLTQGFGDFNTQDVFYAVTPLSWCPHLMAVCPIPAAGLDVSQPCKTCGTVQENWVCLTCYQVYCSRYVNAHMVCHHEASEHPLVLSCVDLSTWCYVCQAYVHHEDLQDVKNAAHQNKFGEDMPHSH
# Method in brief: (§2)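 Cells (primary peritoneal elicited macrophages from C57BL/6 mice, or RAW264.7 murine macrophages) stimulated with LPS 1 µg/mL, with or without 3 µM compound, for 24 h; supernatants collected and IL-10 quantified by ELISA; statistics versus untreated cells.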
# [12] = molecular target: T3, Protein deacetylase HDAC6 (Mus musculus); assay: Inhibition of HDAC6 in mouse RAW264.7 cells assessed as decrease in IL-10 production at 3 uM after 24 hrs by ELISA; type: cell-based; method in brief: as §2
# [13] = Half life in human liver microsomes at 200 uM in presence of NADPH by LC-MS/MS analysis; type: ADME, microsome
# [14] = Half life in mouse liver microsomes at 200 uM in presence of NADPH by LC-MS/MS analysis; type: ADME, microsome
# [15] = Antitumor activity against mouse B16-F10-luc cells xenografted in C57BL/6 mouse assessed as mouse survival rate at 20 mg/kg, ip administered daily for 22 days (reference value: 40%); type: functional; settings: 528 h
# Mus musculus [16] = assay: Antitumor activity against mouse B16-F10-luc cells xenografted in C57BL/6 SCID mouse assessed as tumor growth inhibition at 20 mg/kg, ip administered daily for 20 days; type: functional, organism-based
# Sequence of Histone deacetylase 1 (Q13547 whole entry, the tested form may be a part): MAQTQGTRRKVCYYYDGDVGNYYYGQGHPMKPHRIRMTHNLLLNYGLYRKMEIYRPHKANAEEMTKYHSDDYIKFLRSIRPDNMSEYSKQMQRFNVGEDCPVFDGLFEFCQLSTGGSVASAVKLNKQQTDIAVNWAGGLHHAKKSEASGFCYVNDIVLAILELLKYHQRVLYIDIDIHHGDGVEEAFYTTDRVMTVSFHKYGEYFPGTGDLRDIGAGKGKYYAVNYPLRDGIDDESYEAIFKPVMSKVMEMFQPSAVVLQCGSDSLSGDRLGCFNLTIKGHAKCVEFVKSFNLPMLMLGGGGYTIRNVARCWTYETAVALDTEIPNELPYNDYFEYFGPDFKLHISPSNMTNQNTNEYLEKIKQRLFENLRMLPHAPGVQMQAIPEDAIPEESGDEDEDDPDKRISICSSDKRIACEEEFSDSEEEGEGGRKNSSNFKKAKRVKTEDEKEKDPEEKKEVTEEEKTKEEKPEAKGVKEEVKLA
smiles,measurement,setting,value
CCCCN(Cc1ccc(C(=O)NO)cc1)C(=O)Nc1ccccc1,inhibition,[1],Active
same,inhibition,[2],inactive
CCCCN(Cc1ccc(NC(=O)[C@H](C)N)cc1)C(=O)Nc1ccccc1,IC50,[3]; sf9,Not Active
CCCCN(Cc1ccc(N(O)C=O)cc1)C(=O)Nc1ccccc1,IC50,Histone deacetylase 1,> 30 µM
same,IC50,[3]; read-out: IC50,1020 nM
CN1CCc2c(c3ccccc3n2Cc2ccc(C(=O)NO)cc2)C1,Activity,Mus musculus [4],Active
CCCCN(Cc1ccc(C(=O)NO)cc1)C(=O)Nc1ncccn1,IC50,[3]; read-out: IC50,6 nM
same,Activity,Mus musculus [5],Active
same,Activity,B16 [6],Active
same,Activity,Mus musculus [7],Active
same,inhibition,[1],Active
same,inhibition,[2],inactive
O=C(O)c1ccc(CN(CCCCO)C(=O)Nc2ccccc2)cc1,IC50,[3]; sf9,Not Active
same,inhibition,[8],inactive
CCCCN(Cc1ccc(C(=O)NO)cc1)C(=O)Nc1cccc(N(C)C)c1,Ratio IC50,Homo sapiens,> 500
same,IC50,[3]; read-out: IC50,1.7 nM
same,Activity,B16 [9],Active
same,Activity,Mus musculus [10],Active
same,inhibition,[1],Active
same,inhibition,[2],inactive
O=C(NO)c1ccc(CN(CCCCO)C(=O)Nc2ccccc2)cc1,Ratio IC50,Homo sapiens,> 500
same,IC50,Histone deacetylase 1,2.91 µM
same,IC50,[3]; read-out: IC50,0.87 nM
CCCCN(Cc1ccc(C(=O)NO)cc1)C(=O)Nc1cc(C)ccn1,IC50,Histone deacetylase 1,7.54 µM
same,IC50,[3]; read-out: IC50,43 nM
CCCCN(Cc1ccc(NC(=O)CN)cc1)C(=O)Nc1ccccc1,IC50,[3]; sf9,Not Active
CC(C)CN(Cc1ccc(C(=O)NO)cc1)C(=O)Nc1ccccc1,IC50,Histone deacetylase 1,6.13 µM
same,IC50,[3]; read-out: IC50,12 nM
CCCCN(C(=O)Nc1cccc(N(C)C)c1)c1ccc(C(=O)NO)cc1,IC50,Histone deacetylase 1,> 30 µM
same,IC50,[3]; read-out: IC50,1790 nM
CCCCN(Cc1ccc(/C(N)=N/O)cc1)C(=O)Nc1ccccc1,IC50,[3]; sf9,Not Active
CCCCN(Cc1ccc(C(=O)NO)cc1)C(=O)NCCN1CCCC1,IC50,Histone deacetylase 1,14.4 µM
same,IC50,[3]; read-out: IC50,74 nM
CCCCN(Cc1ccc(C(=O)NO)cc1)C(=O)Nc1ccc2cn[nH]c2c1,Ratio IC50,Homo sapiens,> 500
same,IC50,[3]; read-out: IC50,1.6 nM
same,Activity,Mus musculus [5],Active
same,Activity,B16 [6],Active
same,Activity,Mus musculus [7],Active
same,inhibition,[1],Active
same,inhibition,[2],inactive
same,inhibition,[11],Active
same,inhibition,[12],Active
same,half-life at 200 µM,[13],408 min
same,half-life at 200 µM,[14],239 min
same,survival at 20 mg/kg,[15],100%
same,Activity,Mus musculus [4],Active
same,TGI,Mus musculus [16],inactive

# Reference: ChEMBL document CHEMBL4130522, “Synthesis and Pharmacological Evaluation of Selective Histone Deacetylase 6 Inhibitors in Melanoma Models” (ACS Med Chem Lett, 2017)
